Laboratory results from ChEMBL document CHEMBL2040757, “New N-arylamino biquinoline derivatives: synthesis, antimicrobial, antituberculosis, and antimalarial evaluation” (Eur J Med Chem, 2012).
Converted amounts (≈) assume the structure as drawn.

What was measured:
[1] = system: Mycobacterium tuberculosis; assay: Growth inhibition of Mycobacterium tuberculosis H37Rv at 6.25 ug/mL after 12 to 28 days relative to control; assay type: functional
Salmonella typhi = assay: Antibacterial activity against Salmonella typhi MTCC 98 by broth microdilution method; assay type: functional, Salmonella enterica subsp. enterica serovar Typhi; conditions: Salmonella enterica
Streptococcus pneumoniae = assay: Antibacterial activity against Streptococcus pneumoniae MTCC 1936 by broth microdilution method; assay type: functional
Procedure, shortened: (§1)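 Broth microdilution per NCCLS, with serial dilutions in Mueller Hinton broth and DMSO as diluent. Tubes were incubated overnight at 37 °C. MIC was the lowest concentration giving no visible growth, with the control organism's MIC read to verify concentrations. Tubes without growth were subcultured overnight at 37 °C to judge bacteriostatic versus bactericidal action.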

Aspergillus fumigatus = assay: Antifungal activity against Aspergillus fumigatus MTCC 3008 by broth microdilution method; assay type: functional
Clostridium tetani = assay: Antibacterial activity against Clostridium tetani MTCC 449 by broth microdilution method; assay type: functional
Candida albicans = assay: Antifungal activity against Candida albicans MTCC 227 by broth microdilution method; assay type: functional
Escherichia coli = assay: Antibacterial activity against Escherichia coli MTCC 443 by broth microdilution method; assay type: functional; procedure, shortened: as §1
Vibrio cholerae = assay: Antibacterial activity against Vibrio cholerae MTCC 3906 by broth microdilution method; assay type: functional
Plasmodium falciparum = assay: Antimalarial activity against trophozoite stage of chloroquine-sensitive Plasmodium falciparum 3D7 infected in human erythrocytes after 48 hrs; assay type: functional, organism-based; conditions: 3D7, 48 h
Procedure, shortened: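 Parasites were kept in continuous culture in A+ human erythrocytes in RPMI with 10% human serum. Sorbitol-synchronized trophozoites at 1–2% parasitaemia and 2.5% haematocrit were exposed to serial dilutions (maximum 1 mg/ml; 0.02% final DMSO) for 48 h at 37 °C. Growth inhibition was measured; chloroquine and quinine served as positive controls. IC50 came from duplicate experiments.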

Bacillus subtilis = assay: Antibacterial activity against Bacillus subtilis MTCC 441 by broth microdilution method; assay type: functional; procedure, shortened: as §1

With `COc1ccc(NN2C(N)=C(C#N)C(c3cc4cc(Cl)ccc4nc3Cl)C3=C2CC(C)(C)CC3=O)cc1` (stereo not given) the inhibition at 6.25 µg/mL [1] was 22%, the MIC (Salmonella typhi) was 200 µg/mL (≈ 374 µM) and the MIC (Streptococcus pneumoniae) was 250 µg/mL (≈ 468 µM). It also gave an MIC (Aspergillus fumigatus) of over 1000 µg/mL, an MIC (Clostridium tetani) of 200 µg/mL (≈ 374 µM) and an MIC (Candida albicans) of 100 µg/mL (≈ 187 µM). It also gave an MIC (Escherichia coli) of 250 µg/mL (≈ 468 µM), an MIC (Vibrio cholerae) of 250 µg/mL (≈ 468 µM) and an IC50 (Plasmodium falciparum) of 0.026 µg/mL (≈ 0.0486 µM). The MIC (Bacillus subtilis) was 250 µg/mL (≈ 468 µM).
Work on `Cc1ccc(NN2C(N)=C(C#N)C(c3cc4cc(Cl)ccc4nc3Cl)C3=C2CC(C)(C)CC3=O)cc1` (stereo not given) yielded an inhibition at 6.25 µg/mL [1] of 72%, an MIC (Salmonella typhi) of 250 µg/mL (≈ 482 µM) and an MIC (Streptococcus pneumoniae) of 500 µg/mL (≈ 964 µM). For the same molecule, the MIC (Aspergillus fumigatus) was 500 µg/mL (≈ 964 µM), the MIC (Clostridium tetani) was 250 µg/mL (≈ 482 µM) and the MIC (Candida albicans) was 500 µg/mL (≈ 964 µM). The MIC (Escherichia coli) was 250 µg/mL (≈ 482 µM), the MIC (Vibrio cholerae) was 250 µg/mL (≈ 482 µM) and the IC50 (Plasmodium falciparum) was 0.014 µg/mL (≈ 0.027 µM). The MIC (Bacillus subtilis) was 500 µg/mL (≈ 964 µM).
`CC1(C)CC(=O)C2=C(C1)N(Nc1ccc(Cl)cc1)C(N)=C(C#N)C2c1cc2ccccc2nc1Cl` (stereo not given) was tested, and the inhibition at 6.25 µg/mL [1] was 22%, the MIC (Salmonella typhi) was 500 µg/mL (≈ 991 µM) and the MIC (Streptococcus pneumoniae) was 500 µg/mL (≈ 991 µM). For the same molecule, the MIC (Aspergillus fumigatus) was 500 µg/mL (≈ 991 µM), the MIC (Clostridium tetani) was 250 µg/mL (≈ 496 µM) and the MIC (Candida albicans) was 250 µg/mL (≈ 496 µM). For the same molecule, the MIC (Escherichia coli) was 200 µg/mL (≈ 396 µM), the MIC (Vibrio cholerae) was 500 µg/mL (≈ 991 µM) and the IC50 (Plasmodium falciparum) was 0.42 µg/mL (≈ 0.833 µM). It also gave an MIC (Bacillus subtilis) of 500 µg/mL (≈ 991 µM).
